Data set [1] in a line: Antiinvasive activity against mouse 26-L5 cells after 6 to 8 hrs by matrigel assay. In kind it is functional, cell-based. A digest of the protocol: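 Transwell chambers with 8.0-μm polycarbonate filters coated with Matrigel/fibronectin were used. Cells were fixed in methanol and stained with H&E. Non-invaded cells were swabbed off, and cells on the lower surface were counted in five fields per well. IC50 reported.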

Another data set deals with Candida albicans. Description: Antimicrobial activity against Candida albicans IFO1594 after 20 hrs. It is filed as functional, organism-based. The gist of the method: (§1)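 Broth microdilution. Overnight cultures (20 h, 30 °C, shaken) centrifuged and resuspended in saline at 1 × 10^5 cells/mL, diluted 1:10 into medium with sample in DMSO. C. albicans in yeast nitrogen base + 2% glucose, 30 °C. E. coli in Mueller Hinton broth, 37 °C. Growth read as A650 after 20 h. MIC reported.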

The next data set relates to Escherichia coli. Briefly: Antimicrobial activity against Escherichia coli NIH-JC2 after 20 hrs. In kind it is functional, organism-based. The gist of the method: as §1
Data set [2] in a line: Selectivity index, ratio of IC50 for cytotoxicity against mouse 26-L5 cells to IC50 for antiinvasive activity against mouse 26-L5 cells. It is filed as toxicity, cell-based. The settings on record: read-out: Ratio IC50.
For another data set, the system named is Micrococcus luteus. Description: Antimicrobial activity against Micrococcus luteus ATCC 9343 after 20 hrs. In kind it is functional. Conditions: ATCC 9343, 20 h. A digest of the protocol: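 Micrococcus luteus was grown 20 h at 30 °C with shaking, then pelleted and suspended in saline at 1 × 10^5 cells/mL. It was then mixed 1:10 with Mueller Hinton broth plus compound in DMSO.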

A short description of data set [3]: Cytotoxicity against mouse 26-L5 cells after 24 hrs by crystal violet staining assay. In kind it is cell-based. A digest of the protocol: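 Colon 26-L5 cells (5 × 10^3/well) were seeded in RPMI with 1% FCS and graded compound concentrations. They were incubated 24 h at 37 °C under 5% CO2, washed with PBS and fixed in 20% formalin. Cells were stained 30 min with crystal violet, the dye was eluted in 30% acetic acid and A590 was read. IC50 reported.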

≈ marks a conversion by molar mass, not a printed value. Calls of active or inactive are those of the source. No cut-off for these calls is given here.

In the case of `CC[C@@H](C[C@@H](C)C[C@H](C)C[C@H](C)C(=O)O)C(=O)/C=C(\O)[C@H](C)C[C@H](C)C/C=C/[C@H](C)[C@@H](O)CC1CCC(C)(C2CCC(C)([C@@H](C)O)O2)O1` (stereo partly specified), in data set [1], the midpoint of inhibition, the IC50, lay at 5.5 nM. For the same compound, the result with Candida albicans and in the data set on Escherichia coli was inactive. Also, the selectivity ratio in data set [2] was determined as 73. Further, in the data set on Micrococcus luteus, the MIC was determined as 6.25 µg/mL (≈ 9.2 µM).
For `C[C@H](C/C=C/[C@H](C)[C@@H](O)CC1CCC(C)(C2CCC(C)([C@@H](C)O)O2)O1)C[C@@H](C)/C(O)=C/C(=O)[C@@H](C)C[C@@H](C)C[C@H](C)C[C@H](C)C(=O)O` (stereo partly specified), the values for the 50% inhibitory concentration (IC50) in data set [1] and in data set [3] were 300 nM and 4500 nM, respectively. The outcome with Candida albicans and with Escherichia coli was inactive. In addition, in data set [2], the selectivity ratio amounted to 15. This compound also showed an MIC against Micrococcus luteus of 6.25 µg/mL (≈ 9.4 µM).

For orientation: IC50 means the concentration needed to halve the response being measured. The low end stands for greater potency, the high end for weaker potency. In general, MIC refers to the least concentration at which growth counts as inhibited. Read a high MIC as weaker potency.

(Values after ChEMBL document CHEMBL3259673, “Campechic acids A and B: anti-invasive polyether polyketides from a soil-derived Streptomyces” (J Nat Prod, 2014).)
